Measurements: paper PMC11040708 (JACS Au, 2024)

Target: N-HSP90α WT (Homo sapiens, UniProt P07900)
Test: SPR kinetics, two-state reaction model, amine-coupled protein
Assay type: binding
How it was run: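 Protein was pre-incubated with a 100-fold excess of a reference ATP-site inhibitor, diluted to 20 μg/mL in acetate pH 4.50, and amine-coupled to a CM5 chip (~4000 RU). Compounds came from 10 mM DMSO stock as 2-fold series in HEPES/Tween 20 buffer at 30 μL/min, with 120 s contact and 200–600 s dissociation. Solvent-corrected, double-referenced data were fitted with mass transport.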

Kd: 6.06 µM
SMILES: O=c1cc(-c2ccc(O)c(O)c2)oc2cc(O[C@@H]3O[C@H](CO)[C@@H](O)[C@H](O)[C@H]3O)cc(O)c12 [compound 5]
